Calls of active or inactive are those of the source. The rule behind the calls is not given here.
Key:
West Nile virus = experiment: Inhibition of West Nile virus NS2B-NS3 protease expressed in Escherichia coli BL21 lambda (DE3) using Abz-GLKRGG-3-(NO2)Y as substrate at 50 uM preincubated for 15 mins before substrate addition measured up to 15 mins by spectrofluorimetry
Procedure, shortened: (§1)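 Single-concentration screen against His-tagged NS2B-NS3 protease (Ni²⁺-affinity purified from E. coli). Enzyme was 100 nM for Dengue or 150 nM for West Nile. Inhibitor at 50 µM was preincubated 15 min with enzyme, then internally quenched FRET substrate (final 50 µM) was added. Read at ex 320/em 405 nm for 15 min. Rate taken as RFU/s; % inhibition is the mean of triplicates.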

Prothrombin = Prothrombin (Homo sapiens, UniProt P00734); experiment: Inhibition of human thrombin using Boc-VPR-AMC as substrate at 25 uM preincubated for 15 mins before substrate addition measured up to 10 mins by spectrofluorimetry
Dengue virus = experiment: Inhibition of Dengue virus NS2B-NS3 protease expressed in Escherichia coli BL21 lambda (DE3) using Abz-NleKRRS-3-(NO2)Y as substrate at 50 uM preincubated for 15 mins before substrate addition measured up to 15 mins by spectrofluorimetry; procedure, shortened: as §1

Row | SMILES | inhibition (West Nile virus) | inhibition (Prothrombin) | inhibition (Dengue virus)
1 | CN(C)c1ccc(/C=C/C=C(\C#N)C(=O)NC2CC2)cc1 | 17.1% | 16.2% | 10.3%
2 | CN1CCN(c2ccc(/C=C(\C#N)C(N)=O)cc2)CC1 | 40.9% | 22% | 32.3%
3 | CC(C)c1ccc(/C=C(\C#N)C(=O)NC2CC2)cc1 | 22.2% | 17.9% | 18.2%
4 | N#C/C(=C\c1ccc(C(=O)O)cc1)C(N)=O | 23.8% | 13.2% | 17.1%
5 | C/C(=C(\C#N)C(N)=O)c1ccccc1 | 18.4% | 9.7% | 9%
6 | COc1cc(/C=C(\C#N)C(N)=O)cc(OC)c1OC | 19.3% | 17.8% | 15.6%
7 | N#C/C(=C\c1cccc(O)c1)C(N)=O | 18.1% | 9.8% | 15.7%
8 | CC(C)c1ccc(/C=C(\C#N)C(N)=O)cc1 | 24.6% | 19.4% | 23%
9 | CN1CCN(C(=O)/C(C#N)=C/c2ccc(O)cc2)CC1 | 35.1% | 20.8% | 35.4%
10 | N#C/C(=C\c1ccc([N+](=O)[O-])cc1)C(N)=O | 10.5% | inactive | inactive
11 | N#C/C(=C\c1ccc(N2CCOCC2)cc1)C(N)=O | 35.3% | 19.2% | 28.2%
12 | C/C(=C(/C#N)C(N)=O)c1ccccc1 | 13.7% | 7.3% | inactive
13 | N#C/C(=C\c1ccc(N2CCCC2)cc1)C(N)=O | 24.6% | 17.7% | 24.3%
14 | CN(C)c1ccc(/C=C(\C#N)C(=O)NC2CC2)cc1 | 33.2% | 23.7% | 22.6%
15 | N#C/C(=C\c1cccc(C(=O)O)c1)C(=O)NC1CC1 | 20.1% | 11.9% | 20.2%
16 | CN(C)c1ccc(/C=C(\C#N)C(=O)NCc2ccccn2)cc1 | 21.3% | inactive | 25.3%
17 | N#C/C(=C\c1ccc(Br)s1)C(N)=O | 19.2% | 26.3% | 20.2%
18 | CC(C)/C(=C(\C#N)C(N)=O)c1ccccc1 | 13.8% | 10.1% | inactive
19 | N#C/C(=C\c1ccc(Br)o1)C(=O)NC1CC1 | 23.9% | 26.9% | 15.6%
20 | CC(=C\c1ccccc1)/C=C(\C#N)C(N)=O | 34.6% | 20.5% | 30.2%
21 | CCC/C(=C(\C#N)C(N)=O)c1ccccc1 | 16% | 6.9% | 7.6%
22 | N#C/C(=C\c1ccccc1N1CCOCC1)C(N)=O | 7.7% | 7.4% | 10.4%
23 | CN(C)c1ccc(/C=C(\C#N)C(=O)N2CCOCC2)cc1 | 38.1% | 25.1% | 43.3%
24 | CN(C)c1ccc(/C=C/CC(C#N)C(=O)NC2CC2)cc1 (stereo not drawn) | 37% | 6.7% | 9%
25 | N#C/C(=C\c1ccc(N2CCOCC2)s1)C(N)=O | 29.1% | 38.6% | 23.2%

Row | SMILES | inhibition (West Nile virus) | inhibition (Prothrombin) | inhibition (Dengue virus)
26 | CCC/C(=C(/C#N)C(N)=O)c1ccccc1 | 15.3% | 11.1% | 6.7%
27 | COc1cc(CC(C#N)C(N)=O)cc(OC)c1OC (stereo not drawn) | inactive | inactive | inactive
28 | COc1cc(/C=C(\C#N)C(N)=O)ccc1OCc1ccccc1 | inactive | 16% | inactive
29 | CN1CCN(c2c(F)c(F)c(/C=C(\C#N)C(N)=O)c(F)c2F)CC1 | 31.9% | 28.5% | 19.2%
30 | N#C/C(=C\c1ccc(Cl)s1)C(N)=O | 23.8% | 27.9% | 22%
31 | N#C/C(=C\c1ccc(C#N)cc1)C(N)=O | 20% | 10.6% | 13.3%
32 | COc1ccc(/C=C(\C#N)C(=O)N[C@@H](CO)C(=O)NC2CC2)cc1 | 31.7% | 23.3% | 23%
33 | N#C/C(C(N)=O)=C1\CCc2ccccc21 | 24.1% | 10.3% | 23.2%
34 | N#C/C(=C\c1ccc(C(=O)N2CCOCC2)cc1)C(=O)NC1CC1 | 23% | 9% | 22.9%
35 | CC(C)c1ccc(/C=C(\C#N)C(=O)NCc2ccccn2)cc1 | 39.5% | 11.6% | 24.9%
36 | N#C/C(=C\c1cccnc1)C(N)=O | inactive | inactive | inactive
37 | C/C(=C\c1ccccc1)CC(C#N)C(N)=O (stereo not drawn) | inactive | inactive | inactive
38 | CN(C)c1ccc(C=C(C#N)C#N)cc1 | 8.8% | 16.3% | 8.7%
39 | N#C/C(=C\c1ccc(C(=O)O)cc1)C(=O)NC1CC1 | 31% | 15.9% | 20%
40 | CN(C)c1ccc(/C=C(\C#N)C(N)=S)cc1 | inactive | 13.7% | inactive
41 | N#C/C(=C\c1ccc(F)cc1)C(N)=O | 16% | 7.9% | 22.5%
42 | N#C/C(=C\c1ccc(Br)cc1)C(N)=O | 15.9% | 13.6% | 11.6%
43 | N#C/C(=C\c1cccc(C(=O)NC2CC2)c1)C(=O)NC1CC1 | 19.1% | 8% | 10.8%
44 | CC(=O)Oc1ccc(/C=C(\C#N)C(N)=O)cc1 | 28.8% | 24.4% | 43.1%
45 | COC(=O)[C@H](CO)NC(=O)/C(C#N)=C/c1ccc(OC)cc1 | 21.1% | 21.4% | 20.3%
46 | CN(C)c1ccc(/C=C(\C#N)C(N)=O)cc1 | 46% | 21.6% | 35.1%
47 | N#C/C(=C\c1ccc(Br)cc1)C(=O)NC1CC1 | 22.6% | inactive | 10.9%
48 | COc1cc(/C=C(\C#N)C(N)=O)ccc1O | 42.9% | 17.4% | 43.2%
49 | N#C/C(=C\c1cc(O)c(O)c([N+](=O)[O-])c1)C(N)=O | 28.2% | 22.5% | 24.3%

The remaining lines, values ahead:

Row | inhibition (West Nile virus) | inhibition (Prothrombin) | inhibition (Dengue virus) | SMILES
50 | 21.7% | 8.7% | 22.1% | N#C/C(=C\c1ccc(CO)cc1)C(N)=O
51 | 23.4% | 16.7% | 19.7% | COc1ccc(/C=C(\C#N)C(N)=O)cc1
52 | 43.8% | 23% | 30.5% | COc1cc(/C=C(\C#N)C(N)=O)cc(I)c1O
53 | 23.9% | 15.7% | 28.4% | N#C/C(=C\c1cccs1)C(N)=O
54 | 21.9% | inactive | 16.8% | C/C(=C(/C#N)C(N)=O)c1ccc(O)cc1
55 | 12.3% | 9.6% | 16.3% | COc1cccc(/C=C(\C#N)C(N)=O)c1
56 | 57.3% | 18.8% | 44.7% | N#C/C(=C\c1ccc(O)cc1)C(=O)NC1CC1
57 | 7.9% | inactive | inactive | N#CC(Cc1ccc(N2CCOCC2)cc1)C(N)=O (stereo not drawn)
58 | inactive | inactive | inactive | N#CC(Cc1c[nH]c2ccccc12)C(N)=O (stereo not drawn)
59 | 16.2% | inactive | 7.1% | CN(C)c1ccc(CC(C#N)C(N)=O)cc1 (stereo not drawn)
60 | 33.4% | 16.4% | 23.7% | N#C/C(=C\c1c[nH]c2ccccc12)C(N)=O
61 | inactive | inactive | inactive | N#C/C(=C\c1ccncc1)C(N)=O
62 | 10.5% | 17.9% | inactive | N#C/C(=C\c1ccc(Br)s1)C(=O)NC1CC1
63 | 28.1% | 19.8% | 23.3% | CN(C)c1ccc(/C=C(\C#N)C(=O)NCC2CCCO2)cc1 (stereo not drawn)
64 | 41.8% | 18.9% | 46.6% | N#C/C(=C\c1ccc(O)cc1)C(=O)NCc1ccccn1
65 | 11.2% | inactive | inactive | N#Cc1n[nH]nc1-c1ccccc1
66 | inactive | 16.7% | inactive | CC(C)/C(=C(/C#N)C(N)=O)c1ccccc1
67 | 20.5% | 9.7% | 18.5% | N#C/C(=C\c1cccc(N2CCOCC2)c1)C(=O)NC1CC1
68 | 49.9% | 18% | 32.2% | N#C/C(=C\c1ccc(O)cc1)C(=O)N1CCOCC1
69 | 28.8% | 18.4% | 34.9% | N#C/C(=C\c1ccc(O)c(O)c1)C(N)=O
70 | 32.4% | 21.9% | 21% | CCN(CC)C(=O)/C(C#N)=C/c1cc(O)c(O)c([N+](=O)[O-])c1
71 | 22% | 20% | 19.2% | COc1ccc(/C=C(\C#N)C(N)=O)cc1OC
